Where only a bound is given, the exact number is not on record here.

The species named for one experiment is Rattus norvegicus. Kind of experiment: In vitro competitive antagonist effect of OT contractile action in the rat uterus determined by the rat oxytocic assay in presence of Mg2+. Conditions: read-out: pA2 (converted). The format is functional. Put shortly:
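Isolated rat uterus, oxytocin-induced contraction, bath containing magnesium salts; pA2 (negative log molar antagonist concentration halving agonist response) obtained by Schild method from at least four separate assays.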
`CC[C@H](C)[C@@H]1NC(=O)[C@@H](Cc2c[nH]c3ccccc23)NC(=O)CC2(CCCCC2)SSC[C@@H](C(=O)N2CCC[C@@H]2C(=O)N[C@@H](CCCN=C(N)N)C(=O)NCC(N)=O)NC(=O)[C@H](CC(N)=O)NC(=O)[C@H](CCC(N)=O)NC1=O`: the Kb was 14.1 nM.

As for `CC[C@H](C)[C@H]1NC(=O)[C@@H](Cc2c[nH]c3ccccc23)NC(=O)CC2(CCCCC2)SSC[C@@H](C(=O)N2CCC[C@H]2C(=O)N[C@@H](CCCN=C(N)N)C(=O)NCC(N)=O)NC(=O)[C@H](CC(N)=O)NC(=O)[C@H](CCC(N)=O)NC1=O`, the Kb is 7760 nM.

`CC[C@H](C)[C@@H]1NC(=O)[C@@H](Cc2c[nH]c3ccccc23)NC(=O)CC2(CCCCC2)SSC[C@H](C(=O)N2CCC[C@H]2C(=O)N[C@@H](CCCN=C(N)N)C(=O)NCC(N)=O)NC(=O)[C@H](CC(N)=O)NC(=O)[C@H](CCC(N)=O)NC1=O`: the Kb was 5.13 nM.

As to `CC[C@@H](C)[C@H]1NC(=O)[C@@H](Cc2c[nH]c3ccccc23)NC(=O)CC2(CCCCC2)SSC[C@@H](C(=O)N2CCC[C@H]2C(=O)N[C@@H](CCCN=C(N)N)C(=O)NCC(N)=O)NC(=O)[C@H](CC(N)=O)NC(=O)[C@H](CCC(N)=O)NC1=O`, the Kb is 5890 nM.

As for `CC[C@H](C)[C@@H]1NC(=O)[C@@H](Cc2c[nH]c3ccccc23)NC(=O)CC2(CCCCC2)SSC[C@@H](C(=O)N2CCC[C@H]2C(=O)N[C@@H](CCCNC(=N)N)C(=O)NCC(N)=O)NC(=O)[C@H](CC(N)=O)NC(=O)[C@@H]([C@H](C)O)NC1=O`, the Kb is 11200 nM.

`CC[C@H](C)[C@@H]1NC(=O)[C@@H](Cc2c[nH]c3ccccc23)NC(=O)CC2(CCCCC2)SSC(C)(C)[C@H](C(=O)N2CCC[C@H]2C(=O)N[C@@H](CCCNC(=N)N)C(=O)NCC(N)=O)NC(=O)[C@H](CC(N)=O)NC(=O)[C@H](CCC(N)=O)NC1=O`: the Kb is 10.5 nM.

For the compound `CC[C@H](C)[C@@H]1NC(=O)[C@@H](Cc2c[nH]c3ccccc23)NC(=O)CC2(CCCCC2)SSC[C@@H](C(=O)N2CCC[C@H]2C(=O)N[C@@H](CCCN=C(N)N)C(=O)NCC(N)=O)NC(=O)[C@H](CC(N)=O)NC(=O)[C@@H](CC(N)=O)NC1=O`, the Kb is 3890 nM.

On to `CC[C@H](C)[C@@H]1NC(=O)[C@@H](Cc2c[nH]c3ccccc23)NC(=O)CC2(CCCCC2)SSC[C@@H](C(=O)N2CCC[C@H]2C(=O)N[C@H](CCCN=C(N)N)C(=O)NCC(N)=O)NC(=O)[C@H](CC(N)=O)NC(=O)[C@H](CCC(N)=O)NC1=O`, for which the Kb was 12.3 nM.

Consider `CC[C@H](C)[C@@H]1NC(=O)[C@@H](Cc2c[nH]c3ccccc23)NC(=O)CC2(CCCCC2)SSC[C@@H](C(=O)N2CCC[C@H]2C(=O)N[C@@H](CCCN=C(N)N)C(=O)NCC(N)=O)NC(=O)[C@H](CC(N)=O)NC(=O)[C@@H](CCCNC(N)=O)NC1=O`, for which the Kb was 3090 nM.

The next experiment has as its system Rattus norvegicus. Kind of experiment: In vivo evaluation for the competitive antagonism of Antidiuretic action in the rat determined by the rat antidiuretic assay. Conditions: Urine, read-out: pA2 (converted).
As for `CC[C@H](C)[C@@H]1NC(=O)[C@@H](Cc2c[nH]c3ccccc23)NC(=O)CC2(CCCCC2)SSC[C@H](C(=O)N2CCC[C@H]2C(=O)N[C@@H](CCCN=C(N)N)C(=O)NCC(N)=O)NC(=O)[C@H](CC(N)=O)NC(=O)[C@H](CCC(N)=O)NC1=O`, the Kb was greater than 501 nM.

Consider `CC[C@H](C)[C@@H]1NC(=O)[C@@H](Cc2c[nH]c3ccccc23)NC(=O)CC2(CCCCC2)SSC[C@@H](C(=O)N2CCC[C@H]2C(=O)N[C@H](CCCN=C(N)N)C(=O)NCC(N)=O)NC(=O)[C@H](CC(N)=O)NC(=O)[C@H](CCC(N)=O)NC1=O`, for which the Kb was greater than 2510 nM.

For the compound `CC[C@H](C)[C@@H]1NC(=O)[C@@H](Cc2c[nH]c3ccccc23)NC(=O)CC2(CCCCC2)SSC[C@@H](C(=O)N2CCC[C@H]2C(=O)N[C@@H](CCCN=C(N)N)C(=O)NCC(N)=O)NC(=O)[C@H](CC(N)=O)NC(=O)[C@H](CCC(N)=O)NC1=O`, the Kb is greater than 1260 nM.
